Assay results from ChEMBL document CHEMBL4477194, “Royal Jelly Constituents Increase the Expression of Extracellular Superoxide Dismutase through Histone Acetylation in Monocytic THP-1 Cells” (J Nat Prod, 2016).
The source made the active and inactive calls. The rule behind the calls is not given here.

Assays:
[1] = species on record: Homo sapiens; experiment: Upregulation of HDAC1 inhibition/ERK signalling activation-mediated extracellular SOD protein expression in human THP1 cells at 100 uM incubated for 24 hrs by ELISA; type: cell-based
Summary of the method: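 THP-1 cells treated 24 h at 100 μM and collected in PBS. Cellular EC-SOD protein content measured by ELISA. Means ± SD of three independent experiments.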

[2] = species on record: Homo sapiens; experiment: Upregulation of HDAC1 inhibition/ERK signalling activation-mediated extracellular SOD mRNA expression in human THP1 cells at 1 to 10 uM incubated for 24 hrs by RT-PCR method; type: cell-based
Summary of the method: (§1)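 THP-1 cells treated 24 h at the indicated concentrations, or at 100 μM for the indicated times. EC-SOD mRNA measured by real-time RT-PCR normalized to 18S rRNA. Means ± SD of three independent experiments.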

[3] = test system: THP-1; experiment: Cytotoxicity against human THP1 cells assessed as reduction in cell viability at 100 uM after 24 hrs by MTT assay; type: cell-based; conditions: thp-1, 24 h
Summary of the method: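 THP-1 cells treated 24 h in 24-well plates; medium replaced with 10% FCS-RPMI 1640 containing 0.5 mg/mL MTT, 2 h at 37 °C, 5% CO2. Formazan dissolved in 2-propanol with 0.04 N HCl, read at 595 nm (reference 655 nm). Mean ± SD, n = 3.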

[4] = species on record: Homo sapiens; experiment: Upregulation of HDAC1 inhibition/ERK signalling activation-mediated extracellular SOD mRNA expression in human THP1 cells at 100 uM by RT-PCR method; type: cell-based; conditions: TDE = time-dependent effect; summary of the method: as §1
[5] = target: Histone deacetylase 1 (Homo sapiens) (UniProt Q13547); experiment: Inhibition of HDAC1 in human THP1 cells assessed as increase in histone H4 acetylation level at 50 uM after 12 hrs by Western blot analysis relative to control; type: cell-based
Summary of the method: (§2)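 THP-1 cells treated 12 h at the indicated concentrations. Acetylated histone H3 and H4 detected by Western blot (20 μg protein, 12% SDS-PAGE, PVDF, primary antibodies 1:1000). Histone loading checked by Coomassie staining.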

[6] = target: Histone deacetylase 1 (Homo sapiens) (UniProt Q13547); experiment: Inhibition of HDAC1 in human THP1 cells assessed as increase in histone H4 acetylation level at 100 uM after 12 hrs by Western blot analysis relative to control; type: cell-based; summary of the method: as §2
[7] = target: Histone deacetylase 1 (Homo sapiens) (UniProt Q13547); experiment: Inhibition of HDAC1 in human THP1 cells assessed as increase in histone H3 acetylation level at 50 uM after 12 hrs by Western blot analysis relative to control; type: cell-based; summary of the method: as §2
[8] = target: Histone deacetylase 1 (Homo sapiens) (UniProt Q13547); experiment: Inhibition of HDAC1 in human THP1 cells assessed as increase in histone H3 acetylation level at 100 uM after 12 hrs by Western blot analysis relative to control; type: cell-based; summary of the method: as §2
[9] = target: Histone deacetylase 1 (Homo sapiens) (UniProt Q13547); experiment: Upregulation of HDAC1 inhibition-mediated histone H4 acetylation-induced extracellular SOD expression in human THP1 cells at 100 uM after 12 hrs by chromatin immunoprecipitation method; type: cell-based
Summary of the method: (§3)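 THP-1 cells (5 × 10^6) treated 12 h, at 1 mM or 100 μM per line. Cross-linked with formaldehyde 5 min at room temperature and chromatin sonicated to 150–800 bp. Immunoprecipitated overnight on protein G beads and washed in RIPA I/II and TE. Eluted with RNase A and proteinase K. EC-SOD promoter binding expressed as % of input.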

[10] = target: Histone deacetylase 1 (Homo sapiens) (UniProt Q13547); experiment: Upregulation of HDAC1 inhibition-mediated histone H3 acetylation-induced extracellular SOD expression in human THP1 cells at 100 uM after 12 hrs by chromatin immunoprecipitation method; type: cell-based; summary of the method: as §3
[11] = species on record: Homo sapiens; experiment: Induction of ERK phosphorylation in human THP1 cells at 50 to 100 uM incubated for 3 hrs by Western blot analysis; type: cell-based
Summary of the method: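 THP-1 cells treated 3 h at the indicated concentrations. Whole-cell extracts, 20 μg protein, run on 12% SDS-PAGE and transferred to PVDF. Blocked in 1% BSA/PBS. Probed with anti-phospho-ERK and anti-ERK (1:1000), then biotin-conjugated secondary (1:1000).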

[12] = species on record: Homo sapiens; experiment: Upregulation of HDAC1 inhibition/ERK signalling activation-mediated extracellular SOD mRNA expression in human THP1 cells at 100 uM after 24 hrs in presence of ERK inhibitor U0126 by RT-PCR method; type: cell-based
Summary of the method: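 THP-1 cells pretreated 30 min with 5 μM U0126, then exposed to compound at 100 μM for 24 h. EC-SOD mRNA measured by real-time RT-PCR normalized to 18S rRNA.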

[13] = test system: THP-1; experiment: Downregulation of HDAC1 mRNA expression in human THP1 cells at 100 uM after 24 hrs by RT-PCR method; type: functional, cell-based
Summary of the method: (§4)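 THP-1 cells in RPMI 1640 with 10% heat-inactivated FCS, 37 °C, 5% CO2. Seeded 2.0 × 10^6 cells per 3.5 cm dish and treated 24 h, at 1 mM for the 1 mM lines and 100 μM for the 100 μM lines. RNA extracted in TRIzol, then real-time RT-PCR normalized to 18S rRNA. Means ± SD of three independent experiments; ANOVA with Bonferroni post hoc.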

[14] = test system: THP-1; experiment: Downregulation of HDAC2 mRNA expression in human THP1 cells at 100 uM after 24 hrs by RT-PCR method; type: functional, cell-based; summary of the method: as §4
[15] = test system: THP-1; experiment: Upregulation of HDAC4 mRNA expression in human THP1 cells at 100 uM after 24 hrs by RT-PCR method; type: functional, cell-based; summary of the method: as §4
[16] = test system: THP-1; experiment: Downregulation of HDAC5 mRNA expression in human THP1 cells at 100 uM after 24 hrs by RT-PCR method; type: functional, cell-based; summary of the method: as §4
[17] = test system: THP-1; experiment: Downregulation of HDAC6 mRNA expression in human THP1 cells at 100 uM after 24 hrs by RT-PCR method; type: functional, cell-based; summary of the method: as §4
[18] = test system: THP-1; experiment: Upregulation of HDAC10 mRNA expression in human THP1 cells at 100 uM after 24 hrs by RT-PCR method; type: functional, cell-based; summary of the method: as §4
[19] = target: Histone deacetylase 1 (Homo sapiens) (UniProt Q13547); experiment: Inhibition of recombinant HDAC1 catalytic domain (unknown origin) using HDAC substrate at 100 uM preincubated for 1 hr followed by substrate addition measured after 30 mins by fluorescence assay relative to control
Summary of the method: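 Recombinant HDAC1 in assay buffer exposed to compound at 100 μM for 1 h. Fluorogenic HDAC substrate then added, 30 min at 37 °C in the dark. Developer added, 15 min at room temperature. Fluorescence read at ex 365 nm, em 410–460 nm, relative to untreated.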

Sequence of Histone deacetylase 1 (Homo sapiens) (Q13547 whole entry, the tested form may be a part): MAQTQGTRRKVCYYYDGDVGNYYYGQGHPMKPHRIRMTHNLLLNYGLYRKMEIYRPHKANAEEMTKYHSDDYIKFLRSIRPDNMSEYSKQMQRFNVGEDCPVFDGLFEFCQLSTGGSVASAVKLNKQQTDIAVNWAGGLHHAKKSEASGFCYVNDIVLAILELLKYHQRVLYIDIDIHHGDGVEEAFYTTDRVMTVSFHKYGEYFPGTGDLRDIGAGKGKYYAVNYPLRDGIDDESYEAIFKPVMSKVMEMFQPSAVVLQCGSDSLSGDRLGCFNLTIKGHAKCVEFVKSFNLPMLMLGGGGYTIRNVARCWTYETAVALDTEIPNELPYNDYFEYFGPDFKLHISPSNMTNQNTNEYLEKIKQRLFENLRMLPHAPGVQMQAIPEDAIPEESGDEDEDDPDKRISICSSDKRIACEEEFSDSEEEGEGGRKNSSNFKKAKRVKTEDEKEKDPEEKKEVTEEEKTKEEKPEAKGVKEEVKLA

**Q.** What does the source list for `CCCCCCC(/C=C/C(=O)OCC)OO` (centres undefined)?
**A.** Activity [1]: Active; Activity [2]: inactive; Activity [3]: Non-Toxic; Activity [4]: Tde; fold change (FC) [5]: 3.32; fold change (FC) [6]: 3.77; fold change (FC) [7]: 1.82; fold change (FC) [8]: 4.27; Activity [9]: Active; Activity [10]: Active; Activity [11]: Active; Activity [12]: inactive; Activity [13]: Active; Activity [14]: Active; Activity [15]: Active; Activity [16]: Active; Activity [17]: Active; Activity [18]: Active; inhibition [19]: 50%
